Data published in PMC2886165 (Biochimica et biophysica acta, 2010).
Where “and” joins values, the source holds several entries; their conditions need not be identical. Identical values can stand only once. Like-named read-outs stand apart in the source and are kept apart here.

Tests used:
RORγ LBD = target: T1, RORγ LBD (Homo sapiens, UniProt P51449); format: binding
T1 sequence (P51449 269-508 limits assumed): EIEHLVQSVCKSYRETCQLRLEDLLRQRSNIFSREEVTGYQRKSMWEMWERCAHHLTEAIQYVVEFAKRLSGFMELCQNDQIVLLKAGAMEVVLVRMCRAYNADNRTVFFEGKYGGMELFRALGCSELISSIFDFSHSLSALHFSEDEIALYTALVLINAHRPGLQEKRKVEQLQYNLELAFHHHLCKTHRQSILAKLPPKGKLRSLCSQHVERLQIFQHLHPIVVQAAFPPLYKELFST

Gal4-RORα LBD [1] = target: T2, Gal4-RORα LBD (Homo sapiens, UniProt P35398); assay: Gal4-RORα LBD cotransfection luciferase assay in HEK293 cells; format: cell-based; conditions: for effect on constitutive activity: single dose of 10 μM
T2 sequence (P35398 272-510 limits assumed): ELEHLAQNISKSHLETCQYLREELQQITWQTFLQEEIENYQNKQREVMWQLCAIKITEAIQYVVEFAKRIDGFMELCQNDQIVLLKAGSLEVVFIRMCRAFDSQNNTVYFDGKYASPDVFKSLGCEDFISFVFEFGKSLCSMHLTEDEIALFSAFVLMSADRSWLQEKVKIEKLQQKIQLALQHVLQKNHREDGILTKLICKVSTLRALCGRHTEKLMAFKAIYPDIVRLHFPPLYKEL
Summary of the method: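 Gal4-RORα LBD plasmid transfected into HEK293 cells with Lipofectamine 2000; cells plated 15 × 10^3/well 24 h earlier. […] Dual luciferase read after 24 h; four wells per point, ≥3 repeats. IC50 derived by non-linear regression; dose responses analysed by one-way ANOVA.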

Gal4-RORγ LBD [2] = target: T3, Gal4-RORγ LBD (Homo sapiens, UniProt P51449); assay: Gal4-RORγ LBD cotransfection luciferase assay in HEK293 cells; format: cell-based; conditions: for effect on constitutive activity: single dose of 10 μM
T3 sequence (P51449 269-508 limits assumed): T1 sequence (P51449 269-508 limits assumed)

Gal4-RORα LBD [3] = target: T2, Gal4-RORα LBD; conditions: previous study; cited from earlier work
LXRs = conditions: cited from earlier work
Gal4-RORγ LBD [4] = target: T3, Gal4-RORγ LBD; conditions: previous study; cited from earlier work
RORα LBD = target: T4, RORα LBD (Homo sapiens, UniProt P35398); format: binding; conditions: competition with 3 nM [3H]-25-hydroxycholesterol, Cheng-Prusoff
T4 sequence (P35398 272-510 limits assumed): T2 sequence (P35398 272-510 limits assumed)

full-length RORα = target: T5, full-length RORα (Homo sapiens, UniProt P35398); format: cell-based; conditions: 10 μM, HEK293
T5 sequence (P35398 1-523): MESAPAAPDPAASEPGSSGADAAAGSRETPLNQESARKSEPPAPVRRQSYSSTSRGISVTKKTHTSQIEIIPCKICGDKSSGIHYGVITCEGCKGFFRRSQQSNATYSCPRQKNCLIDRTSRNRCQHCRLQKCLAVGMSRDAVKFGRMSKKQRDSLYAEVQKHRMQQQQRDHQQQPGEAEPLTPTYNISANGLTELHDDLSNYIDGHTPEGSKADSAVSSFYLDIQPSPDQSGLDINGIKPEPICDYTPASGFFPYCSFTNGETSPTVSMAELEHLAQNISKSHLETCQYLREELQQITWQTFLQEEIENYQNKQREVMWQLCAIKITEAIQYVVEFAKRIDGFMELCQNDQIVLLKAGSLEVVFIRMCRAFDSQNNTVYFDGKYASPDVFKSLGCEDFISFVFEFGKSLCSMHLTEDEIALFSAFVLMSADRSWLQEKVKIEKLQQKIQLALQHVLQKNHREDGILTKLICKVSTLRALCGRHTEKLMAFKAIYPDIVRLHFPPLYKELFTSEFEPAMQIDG
Summary of the method: (§1)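 HEK293 cells (DMEM, 10% FBS, 37 °C, 5% CO2) plated at 15 × 10^3 cells/well 24 h before transfection. Lipofectamine 2000 cotransfection of full-length receptor expression vector plus Bmal1 promoter-luciferase reporter. Vehicle or 10 μM test compound added 16 h post-transfection; dual luciferase read 24 h later. Mean ± S.E. of four wells, repeated at least three times; paired t test.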

full-length RORγ = target: T6, full-length RORγ (Homo sapiens, UniProt P51449); format: cell-based; conditions: 10 μM, HEK293
T6 sequence (P51449 1-518): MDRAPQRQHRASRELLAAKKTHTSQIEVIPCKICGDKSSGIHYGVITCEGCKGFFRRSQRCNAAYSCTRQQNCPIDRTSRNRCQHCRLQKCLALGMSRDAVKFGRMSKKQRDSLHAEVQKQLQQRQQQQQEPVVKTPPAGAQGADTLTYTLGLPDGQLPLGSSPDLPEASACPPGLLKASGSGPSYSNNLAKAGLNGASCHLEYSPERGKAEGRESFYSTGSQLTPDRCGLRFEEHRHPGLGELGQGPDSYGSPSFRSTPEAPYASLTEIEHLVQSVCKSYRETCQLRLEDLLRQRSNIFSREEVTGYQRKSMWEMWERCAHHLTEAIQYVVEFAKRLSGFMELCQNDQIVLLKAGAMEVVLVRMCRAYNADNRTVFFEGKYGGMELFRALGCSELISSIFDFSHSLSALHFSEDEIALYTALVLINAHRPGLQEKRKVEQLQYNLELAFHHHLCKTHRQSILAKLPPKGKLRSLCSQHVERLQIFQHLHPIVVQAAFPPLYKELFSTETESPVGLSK
Summary of the method: as §1

RORα = target: T7, RORα (Homo sapiens, UniProt P35398); assay: RORα cotransfection assay, G6Pase promoter luciferase reporter; format: cell-based; conditions: 10 μM, HepG2 (Figure 3C legend)
T7 sequence (P35398 1-523): T5 sequence (P35398 1-523)

[5] = tested on: RORα target genes (BMAL1, REV-ERBα); assay: Quantitative PCR of RORα target genes in HepG2 cells; format: cell-based, human; conditions: 10 μM
Summary of the method: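 HepG2 cells treated with 10 μM test compound, with RORα-targeting siRNA or scrambled control siRNA. Total RNA extracted, reverse-transcribed and quantified by real-time PCR using human BMAL1 and REV-ERBα primers.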

[6] = target: T8, RORα / SRC-2 on BMAL1 promoter (Homo sapiens, UniProt P35398); format: cell-based; conditions: 10 μM, 24 hours, HepG2
T8 sequence (P35398 1-523): T5 sequence (P35398 1-523)
Summary of the method: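 HepG2 cells (MEM, 10% FBS, 37 °C, 5% CO2) infected with RORα adenovirus for 24 h, then given vehicle or 10 μM test compound for a further 24 h. First IP with anti-FLAG; re-IP with anti-SRC2, anti-RNA Pol II (positive control) or IgG (negative control). Bmal1 promoter amplified by PCR; band intensity averaged over three experiments.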

Question: Which Ki (RORγ LBD) does the source give for `CC(C)[C@H](O)CC[C@@H](C)[C@H]1CC[C@H]2[C@@H]3CC=C4C[C@@H](O)CC[C@]4(C)[C@H]3CC[C@]12C` [24R-OHC, 24R-hydroxycholesterol] here?
Answer: 102 nM

Question: And the “effect on constitutive activity” value (Gal4-RORα LBD [1])?
Answer: no effect

Question: And the IC50 (Gal4-RORγ LBD [2])?
Answer: 90 nM

Question: What about the “effect on constitutive activity” value (Gal4-RORγ LBD [2]; HEK293) of the same compound?
Answer: significant decrease in the constitutive activity

Question: Which “effect on activity of RORα” value (Gal4-RORα LBD [3]) does the source give for `C[C@H](CCCC(C)(C)O)[C@H]1CC[C@H]2[C@@H]3CC=C4C[C@@H](O)CC[C@]4(C)[C@H]3CC[C@]12C` [25-OHC, 25-hydroxycholesterol] here?
Answer: unable to affect the activity

Question: For `CC(C)CCC[C@@H](C)[C@H]1CC[C@H]2[C@@H]3C(=O)C=C4C[C@@H](O)CC[C@]4(C)[C@H]3CC[C@]12C` [7-ketocholesterol], which “affinity for the LXRs” value (LXRs) is on record?
Answer: no affinity

Question: For `C[C@@H](CO)CCC[C@@H](C)[C@H]1CC[C@H]2[C@@H]3CC=C4C[C@@H](O)CC[C@]4(C)[C@H]3CC[C@]12C` [27-OHC], which “effect on activity of RORα” value (Gal4-RORα LBD [3]) is on record?
Answer: unable to affect the activity

Question: And the “effect on activity of RORγ” value (Gal4-RORγ LBD [4])?
Answer: unable to affect the activity

Question: Which results are given for `CC(C)CC[C@@H](O)[C@@H](C)[C@H]1CC[C@H]2[C@@H]3CC=C4C[C@@H](O)CC[C@]4(C)[C@H]3CC[C@]12C` [22-OHC]?
Answer: effect on activity of RORα (Gal4-RORα LBD [3]): unable to affect the activity; effect on activity of RORγ (Gal4-RORγ LBD [4]): unable to affect the activity

Question: Which results are given for `CC(C)[C@@H](O)CC[C@@H](C)[C@H]1CC[C@H]2[C@@H]3CC=C4C[C@@H](O)CC[C@]4(C)[C@H]3CC[C@]12C` [24S-OHC, 24S-hydroxycholesterol]?
Answer: Ki (RORα LBD): 27 nM; Ki (RORγ LBD; competition with 3 nM [3H]-25-hydroxycholesterol, Cheng-Prusoff): ~25 nM and 25 nM; reduction of transcriptional activity (Gal4-RORα LBD [1]; 10 μM): 30 to 40%; Maximal suppression (Gal4-RORα LBD [1]; dose-response): ~30%; IC50 (Gal4-RORα LBD [1]; read-out: IC50 (suppression of transcriptional activity), dose-response): 620 nM; reduction of transcriptional activity (Gal4-RORγ LBD [2]; 10 μM, HEK293): 30 to 40%; Maximal suppression (Gal4-RORγ LBD [2]; dose-response, HEK293): ~30%; IC50 (Gal4-RORγ LBD [2]; read-out: IC50 (suppression of transcriptional activity), dose-response, HEK293): 1300 nM; suppression of Bmal1 driven reporter gene expression (full-length RORα): 20-40%; suppression of Bmal1 driven reporter gene expression (full-length RORγ): 20-40%; suppression of G6Pase promoter reporter expression (RORα): approximately 30%; decrease of BMAL1 mRNA expression [5]: 38%; decrease of REV-ERBα mRNA expression [5]: 33%; reduction of SRC-2 recruited versus DMSO control [6]: ~50%

Question: Which results are given for `C[C@H](CC[C@@H]1OC1(C)C)[C@H]1CC[C@H]2[C@@H]3CC=C4C[C@@H](O)CC[C@]4(C)[C@H]3CC[C@]12C` [24,25-epoC, 24(S),25 epoxycholesterol]?
Answer: Ki (RORγ LBD): 20 nM; effect on constitutive activity (Gal4-RORα LBD [1]): without having any significant effect; IC50 (Gal4-RORγ LBD [2]): 280 nM; effect on constitutive activity (Gal4-RORγ LBD [2]; HEK293): suppresses the activity

Question: For `CC(C)CCC[C@@H](C)[C@H]1CC[C@H]2[C@@H]3[C@H](O)C=C4C[C@@H](O)CC[C@]4(C)[C@H]3CC[C@]12C` [7α-OHC], which “affinity for the LXRs” value (LXRs) is on record?
Answer: no affinity
